Laboratory results published in ChEMBL document CHEMBL1125883, “Thromboxane receptor antagonism combined with thromboxane synthase inhibition. 1. (+/-)-(3-pyridinylbicycloheptyl)alkanoic acids” (J Med Chem, 1991).

How the values were obtained:
Homo sapiens [1] = organism: Homo sapiens; experiment: In vitro inhibition of U 46619 induced aggregation of washed human platelets; type: functional
Thromboxane-A synthase [2] = target: T1, Thromboxane-A synthase (Homo sapiens, UniProt P24557); experiment: In vitro inhibition of thromboxane synthase using [14C]arachidonic acid
T1 sequence (P24557 whole entry): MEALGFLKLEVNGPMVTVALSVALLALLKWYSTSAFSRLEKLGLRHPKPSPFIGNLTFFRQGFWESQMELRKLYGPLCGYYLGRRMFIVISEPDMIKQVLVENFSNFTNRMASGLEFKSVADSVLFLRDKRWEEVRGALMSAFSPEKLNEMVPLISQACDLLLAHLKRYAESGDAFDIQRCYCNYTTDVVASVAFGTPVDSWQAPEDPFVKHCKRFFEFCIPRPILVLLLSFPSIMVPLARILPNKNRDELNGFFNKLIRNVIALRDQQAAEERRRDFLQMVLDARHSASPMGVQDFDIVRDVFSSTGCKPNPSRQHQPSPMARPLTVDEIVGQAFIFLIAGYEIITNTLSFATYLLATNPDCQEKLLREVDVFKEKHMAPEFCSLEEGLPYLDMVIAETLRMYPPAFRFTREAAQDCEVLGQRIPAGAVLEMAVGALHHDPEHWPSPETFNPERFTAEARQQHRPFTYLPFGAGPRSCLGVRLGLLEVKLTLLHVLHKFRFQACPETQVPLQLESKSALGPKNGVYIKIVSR
How it was run: (§1)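 Human platelet microsomal preparation incubated with [14C]arachidonic acid; thromboxane synthase activity read as TxB2 formation; IC50 determined.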

Canis familiaris = organism: Canis familiaris; experiment: In vitro inhibition of U 46619 induced contraction of dog saphenous vein; type: functional; settings: Canis lupus familiaris, read-out: pA2 (converted)
How it was run: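 Dog saphenous vein rings 2-3 mm in modified Krebs buffer with 1.0 μM indomethacin, 95% O2/5% CO2, 37 °C, 2.0 g preload, isometric tension.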

Homo sapiens [3] = organism: Homo sapiens; experiment: In vitro inhibition of U 46619 induced aggregation of human PRP; type: functional, organism-based
Thromboxane-A synthase [4] = target: T1, Thromboxane-A synthase; experiment: In vitro inhibition of Thromboxane synthase using [14C]arachidonic acid […]; how it was run: as §1

Compound	IC50 (Homo sapiens [1]) [nM]	IC50 (Thromboxane-A synthase [2]) [nM]	Kb (Canis familiaris) [nM]	IC50 (Homo sapiens [3]) [nM]	IC50 (Thromboxane-A synthase [4]) [nM]
O=C(O)CCCCCC[C@@H]1C2CCC(C2)C1c1cccnc1 (some centres not stated)	9770	125			
O=C(O)CCCCCC[C@H]1C2CCC(C2)[C@H]1c1cccnc1 (some centres not stated)	13000	7			
O=C(O)CCC/C=C\C[C@@H]1C2CCC(C2)[C@@]1(CCCCCc1ccccc1)c1cccnc1 (some centres not stated)	1500	790			
O=C(O)CCCCCC[C@@H]1C2CCC(C2)[C@@H]1c1cccnc1 (some centres not stated)	7250	54			
O=C(O)CC/C=C\C[C@@]1(c2cccnc2)C2CCC(C2)[C@H]1CNS(=O)(=O)c1ccc(Cl)cc1 (some centres not stated)	30	340	3.24	10800	
O=C(O)CCCC/C=C\C[C@@H]1C2CCC(C2)C1c1cccnc1 (some centres not stated)					165
O=C(O)CCCCO/N=C(/c1cccnc1)c1cccc(C(F)(F)F)c1 [RIDOGREL]	1280		447	2830	3
